# Assay outcomes: PubChem BioAssay, several laboratories
# Sampled rows, rich in hits. Any-hit rate of the full collection: about 2.8%.
# EP2 mod = EP2 receptor modulators, cAMP readout, primary screen, cell-based, HTRF cAMP, PGE2 stimulation; Prostaglandin E2 receptor EP2 subtype (Homo sapiens), P43116; hit rate 0.83% among 260,000; EP2-expressing cells, cAMP HTRF FRET, PGE2 co-stimulation; induction, % at 25 µM;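 active means compounds whose cAMP rise, as percent of the full-agonist control response, exceeds 60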;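 further: rat C6 glioma line stably carrying human EP2 under a CMV promoter; the protocol text gives 20 µM as final concentration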
# NPY-Y1 PAM-ag = NPY-Y1 receptor potentiators or agonists, primary screen, cell-based | NPY-Y1 expressing cells, potentiator/agonist activation | activation, % at 3.6 µM | hit rate 0.37% among 220,000 | AID 1304, 2008; in the data active means activation above about 33%, passing the limit was not always enough;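 further: cells stimulated with NPY at EC10 then isoproterenol at EC100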
# NPY-Y2 antag = NPY-Y2 receptor antagonists, primary screen, cell-based; Neuropeptide Y receptor type 2 (Homo sapiens), P49146; NPY-Y2 expressing cells, antagonist mode; hit rate 0.99% among 140,000; AID 793, 2007; inhibition, % at 2.7 µM; in the data active means inhibition above about 17%
# Target sequence (P49146 whole entry, looked up): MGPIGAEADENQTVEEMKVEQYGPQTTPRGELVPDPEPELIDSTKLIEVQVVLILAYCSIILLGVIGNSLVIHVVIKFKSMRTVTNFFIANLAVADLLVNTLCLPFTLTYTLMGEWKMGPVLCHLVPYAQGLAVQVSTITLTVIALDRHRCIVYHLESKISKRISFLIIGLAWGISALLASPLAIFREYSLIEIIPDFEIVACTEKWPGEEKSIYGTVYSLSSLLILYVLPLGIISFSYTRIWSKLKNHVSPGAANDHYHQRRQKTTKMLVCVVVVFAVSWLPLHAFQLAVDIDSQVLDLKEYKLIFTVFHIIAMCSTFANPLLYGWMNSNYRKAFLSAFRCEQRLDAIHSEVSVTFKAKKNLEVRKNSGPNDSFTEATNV
# NPY-Y1 antag = NPY-Y1 receptor antagonists, primary screen, cell-based; Neuropeptide Y receptor type 1 (Homo sapiens), P25929; hit rate 1% among 200,000; inhibition, % at 3.6 µM; HEK293-CNG Y1 cells, membrane potential fluorescence; NPY at EC95, then isoproterenol;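 active means inhibition above the campaign mean inhibition of all tested compounds plus 3 SD, cut at about 20% in these data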
#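 Test system: HEK293 cells co-expressing NPY Y1 receptor and cyclic-nucleotide gated channel; Also added: NPY (25 nM), isoproterenol (1 µM), Ro 20-1724 (25 µM); Compound dosing: one concentration, 3.6 µM, in 0.4% DMSO; Timing: dye 3 h, compound 60 min room temperature, stimulation 45 min; Technique: Membrane-potential fluorescent dye readout.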
# EP2 antag = human EP2 receptor antagonists, primary screen, TR-FRET cAMP, C6 glioma cells; C6 glioma cells expressing human EP2; cells stimulated with saturating PGE2; inhibition, % at 25 µM; Prostaglandin E2 receptor EP2 subtype (Homo sapiens), P43116; hit rate 0.52% among 260,000;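 active means percent inhibition above 40 after rounding to a whole number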;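 further: rat C6 glioma host cells with rolipram phosphodiesterase inhibitor present; the protocol text gives 20 µM as final concentration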
# NPY-Y2 PAM-ag = NPY-Y2 potentiators or agonists, primary screen, cell-based. activation, % at 3.6 µM. hit rate 0.45% among 220,000. Neuropeptide Y receptor type 2 (Homo sapiens), P49146. AID 1359, 2008. cells expressing NPY-Y2, potentiator/agonist read-out; in the data active means activation above about 27%;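 further: cells stimulated with NPY near EC25 plus isoproterenol at EC100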
# Hits are given with their value; – = inactive; · = not tested or not shown; ! = a repeat was not active.
SMILES,EP2 mod,NPY-Y1 PAM-ag,NPY-Y2 antag,NPY-Y1 antag,EP2 antag,NPY-Y2 PAM-ag
O=C(O)C1OC2OC3(CCCCC3)OC2C2OC3(CCCCC3)OC12 (configuration not stated),–,–,–,–,–,–
COC(=O)Sc1nnc(-c2ccc(Br)cc2)o1,–,–,–,–,45,–
CCOC(=O)CNC(=O)CSc1nnc(-c2cc(OC)cc(OC)c2)o1,–,·,·,·,–,·
COc1ccc(CN(C(=O)c2cccs2)C(C(=O)NC2CCCCC2)c2ccc3ncccc3c2)cc1 (configuration not stated),–,–,–,–,·,–
Cc1ccc(OCC(O)Cn2c(=N)n(Cc3ccccc3)c3ccccc32)cc1 (configuration not stated),–,–,32,23,–,–
c1csc(-c2nc3ccccn3c2NC2CCCCC2)c1,61.5,–,·,–,–,–
C/C=C/Cn1c(SCc2ccccc2)nc2c1c(=O)[nH]c(=O)n2C,65.8!,–,–,–,–,–
CCc1cccc2c(C(=O)CN3C(=O)NC(C)(c4cccc5ccccc45)C3=O)c[nH]c12 (configuration not stated),–,43,·,–,–,37
Cc1nn(-c2cc(N3CCCCCC3)ccc2[N+](=O)[O-])c(=O)c2ccccc12,–,84.8,–,–,–,41.4
O=C1CCCC2=C1C(c1ccc3c(c1)OCO3)c1c([nH]c(=O)[nH]c1=O)N2 (configuration not stated),–,·,·,·,–,·
Cc1ccc2c(c1)cc(C)c1nn(CC(=O)NC(C)C)c(=O)n12,–,·,·,·,–,·
COc1ccc2[nH]c(=O)c(CN(CC3CCCO3)C(=O)Nc3ccc(F)cc3)cc2c1 (configuration not stated),–,–,–,–,41,–
Cc1nc(NC2CCN(CC(=O)Nc3ccc4c(c3)OCO4)CC2)[nH]c(=O)c1C,–,·,·,·,·,·
CC(C)N1CC=C2C(C1)C(c1ccc(Cl)cc1)C(C#N)=C(N)C2(C#N)C#N (configuration not stated),79,·,·,·,–,·
COc1cccc(NC(=O)c2ccccc2-c2nc(-c3ccc(Cl)cc3)no2)c1,–,–,–,–,–,–
Cn1cnnc1SCc1ccc(C(=O)N=Nc2c(O)n(Cc3ccc(Cl)cc3)c3ccccc23)cc1,–,47,–,–,–,46
COc1ccc(N2CCN(Cc3nc4c([nH]3)c(=O)n(C)c(=O)n4C)CC2)cc1,–,·,·,·,–,·
Cn1cnc([N+](=O)[O-])c1[Se]c1nc(N)nc2c1ncn2[C@H]1O[C@@H](CO)[C@H](O)[C@H]1O,–,·,·,·,42,·
CCCCNC(=O)c1cccc2c(=O)c(C)c(-c3ccccc3)oc12,–,–,–,–,–,–
COc1ccc2cc3c(N)c(C(=O)N4CCN(c5ccc(F)cc5)CC4)sc3nc2c1,–,·,·,·,–,·
O=C1C=C(c2ccccc2)C(=O)N1Nc1ccccc1,–,–,–,–,84,–
CCCSc1nc2c(c(=O)[nH]c(=O)n2C)n1C,–,–,–,–,–,–
Cc1cc2c(OCC(O)CN3CCCC3)cccc2[nH]1 (configuration not stated),–,110,·,–,–,100
CCOC(=O)c1c(-c2ccc(C)cc2)csc1NC(=O)COC,81.5,·,·,·,–,·
COc1ccc(/C(O)=C2/C(=O)C(=O)NC2c2ccc(F)cc2)cc1OC (configuration not stated),70.0,·,·,·,–,·
SMILES,EP2 mod,NPY-Y1 PAM-ag,NPY-Y2 antag,NPY-Y1 antag,EP2 antag,NPY-Y2 PAM-ag
CCC(CO)NC(=O)C(=O)NCc1ccc2c(c1)OCO2 (configuration not stated),–,·,·,·,–,·
COCCNC(=O)C(c1ccccc1)N(Cc1cccs1)C(=O)Cn1nnc2ccccc21 (configuration not stated),–,–,–,–,–,–
COc1ccc(C(=O)c2no[n+]([O-])c2C(=O)c2ccc(OC)cc2)cc1,–,–,–,–,65,–
Cc1ccc(-n2ncc(C(=O)Nc3ccc(Cl)cc3)c2C2CCNCC2)cc1C,–,–,·,20.2,–,–
C/C(N[O-])=C(\C)[N+]([O-])=[Rh][Cl].CC(=N\[O-])/C(C)=N/[O-].NC(N)=[SH+],–,·,·,·,49,·
O=C1NC2(CCN(C(=O)C3(c4ccc(Cl)cc4)CC3)CC2)Nc2ccccc21,–,·,·,·,·,·
COc1cccc(NC(=O)c2ccccc2-c2ccccc2)c1,–,–,·,–,–,–
COc1ccc(CCNC(=O)CSc2ccc3ccccc3c2)cc1OC,–,–,–,–,–,–
CCN(CC)c1ccc2c(c1)OC(N)=C(C#N)C2c1cccc(F)c1 (configuration not stated),–,·,·,·,–,·
O=C1/C(=C\c2ccccc2)[C@@H](NC2CCCCC2)c2ccccc21,–,·,·,·,58,·
CCCC(c1nnnn1C(C)(C)C)N(Cc1cccs1)Cc1cc2c(C)cc(C)cc2[nH]c1=O (configuration not stated),–,·,·,·,–,·
O=S(=O)(NCc1ccc2c(c1)OCO2)c1ccc(S(=O)(=O)NCc2cccs2)cc1,–,·,·,·,–,·
Cc1ccc(SCc2[nH]nc3c2C(c2ccco2)C(C#N)=C(N)O3)cc1 (configuration not stated),–,–,127,106,–,–
Cn1c(=O)c2c(SCc3ccccc3)nc(C3CC3)nc2n(C)c1=O,73.5,–,·,·,–,–
O=[N+]([O-])c1ccc2nc(-c3ccc(Cl)cc3)n(OCc3ccccc3)c2c1,–,–,–,–,·,–
c1ccc(N2CCN(c3ncnc4c3oc3ccccc34)CC2)cc1,–,–,22,23,·,–
Cc1ccc(-c2cc(C(=O)NCCN3CCOCC3)no2)cc1,–,–,–,–,–,–
CCCN1CC=C2C(C#N)=C(N)C(C#N)(C#N)C(c3ccc(OC(C)C)c(OC)c3)C2C1 (configuration not stated),–,·,·,·,–,·
CC1CC(C)CN(C(=O)C(Cc2ccccc2)n2cccc2)C1 (configuration not stated),62,–,·,·,–,–
Cc1cc2cc3c(cc2nc1SCC(=O)NCc1ccc2c(c1)OCO2)OCO3,–,·,·,·,–,·
CCOc1ccc2[nH]c(=O)c(CN(Cc3cccs3)C(CC)c3nnnn3C(C)(C)CC)cc2c1 (configuration not stated),–,–,–,–,–,–
COc1ccccc1C(=O)N(Cc1cc2cccc(C)c2[nH]c1=O)C1CCCC1,–,·,·,·,–,·
COc1ccc(CCN(Cc2nc3ccccc3c(=O)[nH]2)C(=O)C(C)C)cc1OC,–,·,·,·,–,·
O=[N+]([O-])c1ccc(/C=N/NC2=NS(=O)(=O)c3ccccc32)cc1,–,–,·,–,–,–
COc1ccc(NC(=O)Cc2ccc(Cl)c(Cl)c2)cn1,–,–,·,–,–,–
SMILES,EP2 mod,NPY-Y1 PAM-ag,NPY-Y2 antag,NPY-Y1 antag,EP2 antag,NPY-Y2 PAM-ag
Cc1ccc(Cn2c(=N)n(CC(O)c3ccco3)c3ccccc32)cc1 (configuration not stated),–,–,23.1,–,–,–
Cc1c(-c2ccccc2)n[nH]c1C(=O)N(C)C(C)Cc1ccccn1 (configuration not stated),–,·,·,·,–,·
COc1ccc(OC)c(Nc2cc(C)nc3ccccc23)c1,–,–,–,–,–,–
COc1ccc(-c2csc(Nc3ccc(C)cn3)n2)cc1OC,–,–,·,–,–,–
CCOC(=O)Cn1c(S(=O)(=O)Cc2ccc(F)cc2)nc(-c2ccccc2)c1-c1ccccc1,–,–,25.5,38.4,–,–
CN(C)c1ccc(C(=C2C=CC(=[N+](C)C)C=C2)c2ccccc2)cc1,–,·,·,·,81,·
